Assay results taken from ChEMBL document CHEMBL3585281, “Antibacterial Labdane Diterpenoids from Vitex vestita” (2015).
Values after ≈ are worked out from the molar mass of the structure shown.

Key:
Assay type in all cases: functional
Bacillus cereus [1] = assay: Antibacterial activity against Bacillus cereus CIP 6624 after 18 hrs by agar dilution method; details: CIP 6624, 18 h
Outline: (§1)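 Agar-dilution MIC against Gram-positive strains. Compounds in DMSO, geometric dilutions giving final 100−0.75 mg/L in Mueller Hinton agar. Strains grown 18 h at 37 °C in trypticase soy broth, diluted in sterile water, spotted by Steers inoculator (about 1000 UFC/spot). Plates incubated 18 h at 37 °C; DMSO blank; ofloxacin positive control. MIC = lowest concentration with no visible growth.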

Bacillus cereus [2] = assay: Antibacterial activity against Bacillus cereus N190 after 18 hrs by agar dilution method; details: N190, 18 h; outline: as §1
Bacillus cereus [3] = assay: Antibacterial activity against Bacillus cereus N258 after 18 hrs by agar dilution method; details: N258, 18 h; outline: as §1
Bacillus cereus [4] = assay: Antibacterial activity against Bacillus cereus N349 after 18 hrs by agar dilution method; details: N349, 18 h; outline: as §1
Bacillus spizizenii = assay: Antibacterial activity against Bacillus subtilis ATCC 6633 after 18 hrs by agar dilution method; details: ATCC 6633, 18 h; outline: as §1
Corynebacterium striatum = assay: Antibacterial activity against Corynebacterium striatum N840 after 18 hrs by agar dilution method; details: N840, 18 h; outline: as §1
Enterococcus avium = assay: Antibacterial activity against Enterococcus avium CIP 104053 after 18 hrs by agar dilution method; details: CIP 104053, 18 h; outline: as §1
[5] = tested on: Enterococcus casseliflavus; assay: Antibacterial activity against Enterococcus casseliflavus N487 after 18 hrs by agar dilution method; details: N487, 18 h; outline: as §1
[6] = tested on: Enterococcus casseliflavus; assay: Antibacterial activity against Enterococcus casseliflavus CIP 103018 after 18 hrs by agar dilution method; details: CIP 103018, 18 h; outline: as §1
Enterococcus durans = assay: Antibacterial activity against Enterococcus durans CIP 104999 after 18 hrs by agar dilution method; details: CIP 104999, 18 h; outline: as §1
Enterococcus faecalis [7] = assay: Antibacterial activity against Enterococcus faecalis CIP 103214 after 18 hrs by agar dilution method; details: CIP 103214, 18 h; outline: as §1
Enterococcus faecalis [8] = assay: Antibacterial activity against Enterococcus faecalis CIP 104676 after 18 hrs by agar dilution method; details: CIP 104676, 18 h; outline: as §1
Enterococcus faecalis [9] = assay: Antibacterial activity against Enterococcus faecalis N491 after 18 hrs by agar dilution method; details: N491, 18 h; outline: as §1
Enterococcus faecalis [10] = assay: Antibacterial activity against Enterococcus faecalis N518 after 18 hrs by agar dilution method; details: N518, 18 h; outline: as §1
Enterococcus faecalis [11] = assay: Antibacterial activity against Enterococcus faecalis N520 after 18 hrs by agar dilution method; details: N520, 18 h; outline: as §1
Enterococcus faecium [12] = assay: Antibacterial activity against Enterococcus faecium CIP 103014 after 18 hrs by agar dilution method; details: CIP 103014, 18 h; outline: as §1
Enterococcus faecium [13] = assay: Antibacterial activity against Enterococcus faecium CIP 107387 after 18 hrs by agar dilution method; details: CIP 107387, 18 h; outline: as §1
Enterococcus faecium [14] = assay: Antibacterial activity against Enterococcus faecium N490 after 18 hrs by agar dilution method; details: N490, 18 h; outline: as §1
Enterococcus faecium [15] = assay: Antibacterial activity against Enterococcus faecium N507 after 18 hrs by agar dilution method; details: N507, 18 h; outline: as §1
Enterococcus faecium [16] = assay: Antibacterial activity against Enterococcus faecium N733 after 18 hrs by agar dilution method; details: N733, 18 h; outline: as §1
Enterococcus faecium [17] = assay: Antibacterial activity against Enterococcus faecium N823 after 18 hrs by agar dilution method; details: N823, 18 h; outline: as §1
Enterococcus gallinarum [18] = assay: Antibacterial activity against Enterococcus gallinarum CIP 105985 after 18 hrs by agar dilution method; details: CIP 105985, 18 h; outline: as §1
Enterococcus gallinarum [19] = assay: Antibacterial activity against Enterococcus gallinarum N489 after 18 hrs by agar dilution method; details: N489, 18 h; outline: as §1
Enterococcus gallinarum [20] = assay: Antibacterial activity against Enterococcus gallinarum N492 after 18 hrs by agar dilution method; details: N492, 18 h; outline: as §1
Enterococcus hirae = assay: Antibacterial activity against Enterococcus hirae CIP 5855 after 18 hrs by agar dilution method; details: CIP 5855, 18 h; outline: as §1
Listeria innocua = assay: Antibacterial activity against Listeria innocua E044 after 18 hrs by agar dilution method; details: E044, 18 h; outline: as §1
Listeria monocytogenes [21] = assay: Antibacterial activity against Listeria monocytogenes CIP 103575 after 18 hrs by agar dilution method; details: CIP 103575, 18 h; outline: as §1
Listeria monocytogenes [22] = assay: Antibacterial activity against Listeria monocytogenes N783 after 18 hrs by agar dilution method; details: N783, 18 h; outline: as §1
Listeria monocytogenes [23] = assay: Antibacterial activity against Listeria monocytogenes N836 after 18 hrs by agar dilution method; details: N836, 18 h; outline: as §1
Listeria monocytogenes [24] = assay: Antibacterial activity against Listeria monocytogenes N851 after 18 hrs by agar dilution method; details: N851, 18 h; outline: as §1
Staphylococcus aureus [25] = assay: Antibacterial activity against Staphylococcus aureus ATCC 25923 after 18 hrs by agar dilution method; details: ATCC 25923, 18 h; outline: as §1
Staphylococcus aureus [26] = assay: Antibacterial activity against Staphylococcus aureus ATCC 9144 oxford after 18 hrs by agar dilution method; outline: as §1
Staphylococcus aureus [27] = assay: Antibacterial activity against Staphylococcus aureus CIP 483 after 18 hrs by agar dilution method; details: CIP 483, 18 h; outline: as §1
Staphylococcus aureus [28] = assay: Antibacterial activity against Staphylococcus aureus CIP 53154 after 18 hrs by agar dilution method; details: CIP 53154, 18 h; outline: as §1
Staphylococcus aureus [29] = assay: Antibacterial activity against Staphylococcus aureus CIP 53156 after 18 hrs by agar dilution method; details: CIP 53156, 18 h; outline: as §1
Staphylococcus aureus [30] = assay: Antibacterial activity against Staphylococcus aureus CIP 5710 after 18 hrs by agar dilution method; details: CIP 5710, 18 h; outline: as §1
Staphylococcus aureus [31] = assay: Antibacterial activity against Staphylococcus aureus CIP 7625 after 18 hrs by agar dilution method; details: CIP 7625, 18 h; outline: as §1
Staphylococcus aureus [32] = assay: Antibacterial activity against Staphylococcus aureus CRBIP 2121 after 18 hrs by agar dilution method; details: CRBIP 2121, 18 h; outline: as §1
[33] = tested on: Staphylococcus epidermidis; assay: Antibacterial activity against Staphylococcus epidermidis CIP 53124 after 18 hrs by agar dilution method; details: CIP 53124, 18 h; outline: as §1
[34] = tested on: Staphylococcus haemolyticus; assay: Antibacterial activity against Staphylococcus haemolyticus CIP 8156 after 18 hrs by agar dilution method; details: CIP 8156, 18 h; outline: as §1
[35] = tested on: Staphylococcus intermedius; assay: Antibacterial activity against Staphylococcus intermedius N987 after 18 hrs by agar dilution method; details: N987, 18 h; outline: as §1
[36] = tested on: Staphylococcus lugdunensis; assay: Antibacterial activity against Staphylococcus lugdunensis ATCC 43809 after 18 hrs by agar dilution method; details: ATCC 43809, 18 h; outline: as §1
[37] = tested on: Staphylococcus saprophyticus; assay: Antibacterial activity against Staphylococcus saprophyticus CIP 76125 after 18 hrs by agar dilution method; details: CIP 76125, 18 h; outline: as §1
[38] = tested on: Staphylococcus saprophyticus; assay: Antibacterial activity against Staphylococcus saprophyticus E260 after 18 hrs by agar dilution method; details: E260, 18 h; outline: as §1
Mammaliicoccus sciuri = assay: Antibacterial activity against Staphylococcus sciuri N993 after 18 hrs by agar dilution method; details: N993, 18 h; outline: as §1
Streptococcus agalactiae = assay: Antibacterial activity against Streptococcus agalactiae CIP 103227 after 18 hrs by agar dilution method; details: ATCC 13813, 18 h; outline: as §1

`CC1(C)S[C@@H]2[C@H](NC(=O)[C@H](N)c3ccc(O)cc3)C(=O)N2[C@H]1C(=O)O` [AMOXICILLIN] gave an MIC (Bacillus cereus [1]) of 11 µM (≈ 4.02 µg/mL), an MIC (Bacillus cereus [2]) of 44 µM (≈ 16.1 µg/mL) and an MIC (Bacillus cereus [3]) of 11 µM (≈ 4.02 µg/mL). For the same compound, the MIC (Bacillus cereus [4]) was 11 µM (≈ 4.02 µg/mL), the MIC (Bacillus spizizenii) was at most 0.2 µM and the MIC (Corynebacterium striatum) was 350 µM (≈ 128 µg/mL). For the same compound, the MIC (Enterococcus avium) was 0.7 µM (≈ 0.256 µg/mL), the MIC [5] was 0.7 µM (≈ 0.256 µg/mL) and the MIC [6] was 0.7 µM (≈ 0.256 µg/mL). The MIC (Enterococcus durans) was 1.4 µM (≈ 0.512 µg/mL), the MIC (Enterococcus faecalis [7]) was 1.4 µM (≈ 0.512 µg/mL) and the MIC (Enterococcus faecalis [8]) was 1.4 µM (≈ 0.512 µg/mL). It also gave an MIC (Enterococcus faecalis [9]) of 0.7 µM (≈ 0.256 µg/mL), an MIC (Enterococcus faecalis [10]) of 0.7 µM (≈ 0.256 µg/mL) and an MIC (Enterococcus faecalis [11]) of 3 µM (≈ 1.1 µg/mL). It also gave an MIC (Enterococcus faecium [12]) of 0.7 µM (≈ 0.256 µg/mL), an MIC (Enterococcus faecium [13]) of 175 µM (≈ 63.9 µg/mL) and an MIC (Enterococcus faecium [14]) of 22 µM (≈ 8.04 µg/mL). For the same compound, the MIC (Enterococcus faecium [15]) was 350 µM (≈ 128 µg/mL), the MIC (Enterococcus faecium [16]) was over 350 µM and the MIC (Enterococcus faecium [17]) was 350 µM (≈ 128 µg/mL). The MIC (Enterococcus gallinarum [18]) was 1.4 µM (≈ 0.512 µg/mL), the MIC (Enterococcus gallinarum [19]) was 0.7 µM (≈ 0.256 µg/mL) and the MIC (Enterococcus gallinarum [20]) was 0.7 µM (≈ 0.256 µg/mL). The MIC (Enterococcus hirae) was 1.4 µM (≈ 0.512 µg/mL), the MIC (Listeria innocua) was 0.7 µM (≈ 0.256 µg/mL) and the MIC (Listeria monocytogenes [21]) was 0.7 µM (≈ 0.256 µg/mL). The MIC (Listeria monocytogenes [22]) was 0.7 µM (≈ 0.256 µg/mL), the MIC (Listeria monocytogenes [23]) was 0.7 µM (≈ 0.256 µg/mL) and the MIC (Listeria monocytogenes [24]) was 0.7 µM (≈ 0.256 µg/mL). The MIC (Staphylococcus aureus [25]) was 0.3 µM (≈ 0.11 µg/mL), the MIC (Staphylococcus aureus [26]) was at most 0.2 µM and the MIC (Staphylococcus aureus [27]) was 0.3 µM (≈ 0.11 µg/mL). The MIC (Staphylococcus aureus [28]) was 0.3 µM (≈ 0.11 µg/mL), the MIC (Staphylococcus aureus [29]) was at most 0.2 µM and the MIC (Staphylococcus aureus [30]) was 0.7 µM (≈ 0.256 µg/mL). It also gave an MIC (Staphylococcus aureus [31]) of 0.3 µM (≈ 0.11 µg/mL), an MIC (Staphylococcus aureus [32]) of 175 µM (≈ 63.9 µg/mL) and an MIC [33] of at most 0.2 µM. The MIC [34] was at most 0.2 µM, the MIC [35] was 88 µM (≈ 32.2 µg/mL) and the MIC [36] was 0.7 µM (≈ 0.256 µg/mL). For the same compound, the MIC [37] was 0.7 µM (≈ 0.256 µg/mL), the MIC [38] was 0.7 µM (≈ 0.256 µg/mL) and the MIC (Mammaliicoccus sciuri) was 0.7 µM (≈ 0.256 µg/mL). The MIC (Streptococcus agalactiae) was at most 0.2 µM.
